Laboratory results published in ChEMBL document CHEMBL2163267, “Novel N-linked aminopiperidine inhibitors of bacterial topoisomerase type II with reduced pK(a): antibacterial agents with an improved safety profile” (J Med Chem, 2012).
Values after ≈ are worked out from the molar mass of the structure shown.

What was measured:
[1] = molecular target: T1, Voltage-gated inwardly rectifying potassium channel KCNH2 (Homo sapiens, UniProt Q12809); assay: Displacement of [3H]-astemizole from human ERG expressed in HEK293 cells after 60 mins by liquid scintillation counter; type: cell-based
Staphylococcus aureus = assay: Antibacterial activity against methicillin-susceptible Staphylococcus aureus after 18 to 24 hrs by CLSI broth microdilution method; type: functional
Pseudomonas aeruginosa = assay: Antibacterial activity against Pseudomonas aeruginosa PAO1 after 18 to 24 hrs by CLSI broth microdilution method; type: functional
[2] = Volume of distribution in Beagle dog at 3 mg/kg, iv administered as bolus dose and 10 mg/kg, po; type: ADME, organism-based, Canis lupus familiaris; settings: in vivo
[3] = Oral bioavailability in Wistar Han rat at 10 mg/kg; type: ADME, organism-based; settings: in vivo
How it was run: (§1)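 Bioavailability from a 10 mg/kg oral dose, by gavage in rats (groups of three) or orally in male beagle dogs (n = 3). Plasma sampled serially over time (dogs 0 to 24 h). Levels measured by LC-MS/MS and referenced to iv dosing. Parameters from non-compartmental analysis.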

Cavia porcellus = assay: Cardiotoxicity in iv dosed guinea pig assessed as MAPD90 prolongation at 16 uM free plasma concentration; type: toxicity, organism-based; settings: in vivo
How it was run: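 Male guinea pigs anaesthetized with Nembutal, tracheotomized and mechanically ventilated. Compound given iv in two 17 min infusion periods with cardiac pacing. Monophasic action potential recorded continuously and MAPD90 taken. Blood drawn at each dose level for plasma concentration. Vehicle controls run in separate cohorts; n = 6.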

[4] = Half life in Beagle dog at 3 mg/kg, iv administered as bolus dose and 10 mg/kg, po; type: ADME, organism-based, Canis lupus familiaris; settings: in vivo
[5] = AUC in Wistar Han rat at 3 mg/kg, iv administered as bolus dose; type: ADME, organism-based; parameters: dose 3 mg/kg, route intravenous; settings: plasma
How it was run: (§2)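 Single iv dose (3 mg/kg bolus, or 10 mg/kg infusion, per line). Rats in groups of three, bolus via cannulated jugular vein. Male beagle dogs (n = 3), iv as 15 min infusion, sampled 0 to 24 h. Serial whole-blood samples taken at time intervals. Plasma levels measured by LC-MS/MS. Parameters estimated by non-compartmental analysis.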

[6] = Fraction unbound in human plasma at 10 uM by equilibrium dialysis method; type: ADME, cell-free
How it was run: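 Equilibrium dialysis. Compound at 10 μM in the plasma (donor) chamber against phosphate buffer, rotated at 37 °C for 16 h. Drug in the plasma and buffer samples quantified by LC-MS/MS after methanol protein precipitation with internal standard. Standard curve 10 nM to 10 μM.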

[7] = Inhibition of Escherichia coli DNA topoisomerase 4 subunit ParC/DNA topoisomerase 4 subunit ParE ATPase activity after 24 hrs by malachite green staining-based colorimetric assay
[8] = molecular target: T1, Voltage-gated inwardly rectifying potassium channel KCNH2; assay: Inhibition of human ERG by Ionworks assay
[9] = Volume of distribution in Wistar Han rat at 3 mg/kg, iv administered as bolus dose and 10 mg/kg, po; type: ADME, organism-based; settings: in vivo; how it was run: as §2
[10] = Half life in Wistar Han rat at 3 mg/kg, iv administered as bolus dose and 10 mg/kg, po; type: ADME, organism-based; settings: in vivo; how it was run: as §2
[11] = Intrinsic clearance in Beagle dog hepatocytes measured per 10^6 cells; type: ADME, cell-based, Canis lupus familiaris, Hepatocyte; settings: read-out: CLH
[12] = Oral bioavailability in Beagle dog at 10 mg/kg; type: ADME, organism-based, Canis lupus familiaris; settings: in vivo; how it was run: as §1
Escherichia coli = assay: Antibacterial activity against Escherichia coli W3110 after 18 to 24 hrs by CLSI broth microdilution method; type: functional
[13] = AUC in Beagle dog at 3 mg/kg, iv administered as bolus dose; type: ADME, organism-based, Canis lupus familiaris; parameters: dose 3 mg/kg, route intravenous; settings: plasma
[14] = Intrinsic clearance in Wistar Han rat hepatocytes measured per 10^6 cells; type: ADME, cell-based, Hepatocyte; settings: read-out: CLH
Streptococcus pneumoniae = assay: Antibacterial activity against penicillin-susceptible Streptococcus pneumoniae D39 after 18 to 24 hrs by CLSI broth microdilution method; type: functional
[15] = Octanol-phosphate buffer partition coefficient, log D of the compound at pH 7.4 by shake flask method; type: physicochemical
How it was run: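 Shake-flask partition between n-octanol and 10 mM phosphate buffer at pH 7.4. Shaken 1 h at 1200 rpm to reach equilibrium. Phases analysed by LC/UV, with MS for mass confirmation.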

[16] = Clearance in Wistar Han rat at 3 mg/kg, iv administered as bolus dose and 10 mg/kg, po; type: ADME, organism-based; settings: in vivo; how it was run: as §2
[17] = Dissociation constant, pKa of the compound by pH metric assay; type: physicochemical
How it was run: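 pH-metric titration on an automated titrator, run in triplicate. Accuracy about 0.02 log units.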

[18] = Clearance in Beagle dog at 3 mg/kg, iv administered as bolus dose and 10 mg/kg, po; type: ADME, organism-based, Canis lupus familiaris; settings: in vivo

T1 sequence (Q12809 whole entry): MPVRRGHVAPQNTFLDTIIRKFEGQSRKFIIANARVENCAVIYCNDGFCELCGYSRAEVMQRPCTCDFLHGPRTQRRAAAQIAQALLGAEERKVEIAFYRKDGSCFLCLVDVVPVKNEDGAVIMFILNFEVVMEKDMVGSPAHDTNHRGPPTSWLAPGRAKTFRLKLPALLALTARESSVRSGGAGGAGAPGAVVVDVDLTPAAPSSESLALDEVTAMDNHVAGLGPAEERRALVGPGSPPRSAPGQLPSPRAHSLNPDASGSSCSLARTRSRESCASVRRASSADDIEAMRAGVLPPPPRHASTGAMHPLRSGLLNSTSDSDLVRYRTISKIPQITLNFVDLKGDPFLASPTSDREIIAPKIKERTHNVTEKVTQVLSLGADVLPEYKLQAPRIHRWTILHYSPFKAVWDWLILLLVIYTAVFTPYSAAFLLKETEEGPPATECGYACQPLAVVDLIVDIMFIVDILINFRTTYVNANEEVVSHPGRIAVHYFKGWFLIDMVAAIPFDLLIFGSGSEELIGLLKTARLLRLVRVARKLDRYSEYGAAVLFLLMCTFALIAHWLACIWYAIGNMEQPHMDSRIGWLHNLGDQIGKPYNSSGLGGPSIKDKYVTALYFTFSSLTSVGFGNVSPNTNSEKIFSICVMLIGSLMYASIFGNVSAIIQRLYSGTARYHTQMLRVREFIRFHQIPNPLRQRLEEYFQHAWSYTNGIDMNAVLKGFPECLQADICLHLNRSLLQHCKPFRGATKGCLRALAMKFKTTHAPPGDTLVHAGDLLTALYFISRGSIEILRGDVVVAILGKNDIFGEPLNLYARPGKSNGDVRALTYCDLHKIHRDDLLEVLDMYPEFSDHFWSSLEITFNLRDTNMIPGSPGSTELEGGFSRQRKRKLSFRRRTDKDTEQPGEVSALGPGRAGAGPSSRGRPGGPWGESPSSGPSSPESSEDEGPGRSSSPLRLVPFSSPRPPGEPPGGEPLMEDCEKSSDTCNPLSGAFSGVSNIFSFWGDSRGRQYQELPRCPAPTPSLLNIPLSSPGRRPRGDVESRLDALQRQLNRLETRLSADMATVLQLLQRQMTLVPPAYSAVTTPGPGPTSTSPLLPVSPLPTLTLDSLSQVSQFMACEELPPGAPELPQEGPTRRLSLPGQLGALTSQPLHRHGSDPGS

Compound	MIC (Staphylococcus aureus) [µg/mL]	MIC (Pseudomonas aeruginosa) [µg/mL]	Vd [2] [L/kg]	AUC [5] [ng·h/mL]	fraction unbound at 10 µM [6]	IC50 [7] [µM]	Vd [9] [L/kg]	hepatocyte CLint [11] [µL/min/1e6 cells]	MIC (Escherichia coli) [µg/mL]	AUC [13] [ng·h/mL]	hepatocyte CLint [14] [µL/min/1e6 cells]	MIC (Streptococcus pneumoniae) [µg/mL]	logD [15]	clearance [16] [mL/min/kg]	pKa [17]	clearance [18] [mL/min/kg]	also measured
N#Cc1ccc2ccc(=O)n(CCN3CCC(NCc4cc5c(cn4)OCCO5)CC3)c2c1	0.03 (≈ 0.0673 µM)	> 8	8	370	0.28	0.0032	21	1.8	0.5 (≈ 1.12 µM)	2600	42	0.08 (≈ 0.18 µM)	0.68	127	8.27	18	IC50 [1]: 39 µM; bioavailability [3]: 31%; Activity (Cavia porcellus): > 10%; half-life [4]: 8.4 h; IC50 [8]: 44 µM; half-life [10]: 3 h; bioavailability [12]: 72%
COc1ccc2ncc(=O)n(CCN3CCC(NCc4ccc5c(n4)NC(=O)CO5)CC3)c2c1	0.03 (≈ 0.0646 µM)	1 (≈ 2.15 µM)	2	190	0.26	0.0022	23	< 1	0.13 (≈ 0.28 µM)	6800	26	0.08 (≈ 0.172 µM)	0.6	252	8.42	8.5	
